Data reported in ChEMBL document CHEMBL5108036, “A concise SAR-analysis of antimicrobial cationic amphipathic barbiturates for an improved activity-toxicity profile” (Eur J Med Chem, 2022).

Tests used:
Staphylococcus aureus = assay: Antibacterial activity against Staphylococcus aureus ATCC 9144 incubated for 48 hrs and measured by broth microdilution assay; type: functional
Outline: (§1)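 MICs in µg/mL were measured against the reference strains S. aureus ATCC 9144, B. subtilis 168, E. coli ATCC 25922 and P. aeruginosa ATCC 27853. Compounds were tested as di-TFA salts.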

Bacillus subtilis = assay: Antibacterial activity against Bacillus subtilis 168 incubated for 48 hrs and measured by broth microdilution assay; type: functional; outline: as §1
Escherichia coli = assay: Antibacterial activity against Escherichia coli ATCC 25922 incubated for 48 hrs and measured by broth microdilution assay; type: functional; outline: as §1
[1] = Selectivity index, ratio HC50 for hemolytic activity in human RBC to MIC for antibacterial activity against Staphylococcus aureus ATCC 9144; type: toxicity; settings: human red blood cells (erythrocytes)
Outline: (§2)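 SI is the ratio of RBC lysis EC50 to MIC for each reference strain.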

[2] = Selectivity index, ratio HC50 for hemolytic activity in human RBC to MIC for antibacterial activity against Bacillus subtilis 168; type: toxicity; settings: human red blood cells (erythrocytes); outline: as §2
Pseudomonas aeruginosa = assay: Antibacterial activity against Pseudomonas aeruginosa ATCC 27853 incubated for 48 hrs and measured by broth microdilution assay; type: functional; outline: as §1
[3] = (§3) Hemolytic activity in human RBC measured after 1 hr by microplate reader method; type: toxicity, cell-based, Erythrocyte; settings: human, human red blood cells (erythrocytes)
Outline: (§4)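 Human red blood cell lysis was used as the cytotoxicity read-out, expressed as EC50 in µg/mL. The highest concentration tested was 500 µM. Compounds were tested as di-TFA salts.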

[4] = Solubility in pure water; type: physicochemical
Erythrocyte = assay: as §3; type: toxicity, cell-based; settings: erythrocyte; outline: as §4
[5] = Selectivity index, ratio HC50 for hemolytic activity in human RBC to MIC for antibacterial activity against Pseudomonas aeruginosa ATCC 27853; type: toxicity; settings: human red blood cells (erythrocytes); outline: as §2
[6] = Selectivity index, ratio HC50 for hemolytic activity in human RBC to MIC for antibacterial activity against Escherichia coli ATCC 25922; type: toxicity; settings: human red blood cells (erythrocytes); outline: as §2

N=C(N)NCCCCN1C(=O)N(CCCCNC(=N)N)C(=O)C(Cc2cc(Br)cc(Br)c2)(Cc2ccc3ccccc3n2)C1=O.O=C(O)C(F)(F)F.O=C(O)C(F)(F)F (centres undefined)
MIC (Staphylococcus aureus): 2 µg/mL | MIC (Bacillus subtilis): 4 µg/mL | MIC (Escherichia coli): 32 µg/mL | selectivity ratio [1]: 225 | selectivity ratio [2]: 113 | MIC (Pseudomonas aeruginosa): 32 µg/mL | EC50 at 1 h [3]: 450 µg/mL

Cl.Cl.NCCCN1C(=O)N(CCCN)C(=O)C(Cc2ccc(Br)c(Cl)c2)(Cc2ccc(Br)c(Cl)c2)C1=O
MIC (Staphylococcus aureus): 8 µg/mL | solubility [4]: ≤ 1000 µg/mL | MIC (Escherichia coli): 8 µg/mL | EC50 (Erythrocyte): 271 µg/mL

N=C(N)NCCCN1C(=O)N(CCCNC(=N)N)C(=O)C(Cc2ccc3cc(Br)ccc3n2)(Cc2ccc3cc(Br)ccc3n2)C1=O.O=C(O)C(F)(F)F.O=C(O)C(F)(F)F
MIC (Staphylococcus aureus): 8 µg/mL | MIC (Bacillus subtilis): 4 µg/mL | MIC (Escherichia coli): 64 µg/mL | selectivity ratio [1]: > 62 | selectivity ratio [2]: > 124 | MIC (Pseudomonas aeruginosa): > 128 µg/mL | EC50 at 1 h [3]: > 497 µg/mL

Cl.Cl.NCCCN1C(=O)N(CCCN)C(=O)C(Cc2cc(C(F)(F)F)cc(C(F)(F)F)c2)(Cc2cc(C(F)(F)F)cc(C(F)(F)F)c2)C1=O
MIC (Staphylococcus aureus): 8 µg/mL | solubility [4]: ≤ 1000 µg/mL | MIC (Escherichia coli): 8 µg/mL | EC50 (Erythrocyte): 224 µg/mL

C[N+](C)(C)CCCCN1C(=O)N(CCCC[N+](C)(C)C)C(=O)C(Cc2cc(Br)cc(Br)c2)(Cc2cc(Br)cc(Br)c2)C1=O.O=C([O-])C(F)(F)F.O=C([O-])C(F)(F)F
MIC (Staphylococcus aureus): 4 µg/mL | MIC (Bacillus subtilis): 8 µg/mL | MIC (Escherichia coli): 128 µg/mL | selectivity ratio [1]: > 135 | selectivity ratio [2]: > 67 | MIC (Pseudomonas aeruginosa): 256 µg/mL | EC50 at 1 h [3]: > 539 µg/mL

N=C(N)NCCCCN1C(=O)N(CCCCNC(=N)N)C(=O)C(Cc2cc(Br)cc(Br)c2)(Cc2cc(Br)cc(Br)c2)C1=O.O=C(O)C(F)(F)F.O=C(O)C(F)(F)F
MIC (Staphylococcus aureus): 2 µg/mL | selectivity ratio [5]: 8 | MIC (Bacillus subtilis): 2 µg/mL | MIC (Escherichia coli): 2 µg/mL | selectivity ratio [6]: 32 | selectivity ratio [1]: 32 | selectivity ratio [2]: 32 | MIC (Pseudomonas aeruginosa): 8 µg/mL | EC50 at 1 h [3]: 62 µg/mL

N=C(N)NCCCN1C(=O)N(CCCNC(=N)N)C(=O)C(Cc2ccc(Br)c(Cl)c2)(Cc2ccc(Br)c(Cl)c2)C1=O.O=C(O)C(F)(F)F.O=C(O)C(F)(F)F
MIC (Staphylococcus aureus): 2 µg/mL | MIC (Bacillus subtilis): 2 µg/mL | solubility [4]: < 1000 µg/mL | MIC (Escherichia coli): 8 µg/mL | MIC (Pseudomonas aeruginosa): 32 µg/mL | EC50 at 1 h [3]: 348 µg/mL

NCCCCN1C(=O)N(CCCCN)C(=O)C(Cc2cc(Br)cc(Br)c2)(Cc2cc(Br)cc(Br)c2)C1=O.O=C(O)C(F)(F)F.O=C(O)C(F)(F)F
MIC (Staphylococcus aureus): 4 µg/mL | selectivity ratio [5]: 10 | MIC (Bacillus subtilis): 2 µg/mL | MIC (Escherichia coli): 4 µg/mL | selectivity ratio [6]: 20 | selectivity ratio [1]: 20 | selectivity ratio [2]: 40 | MIC (Pseudomonas aeruginosa): 8 µg/mL | EC50 at 1 h [3]: 79 µg/mL

N=C(N)NCCCN1C(=O)N(CCCNC(=N)N)C(=O)C(Cc2cc(Br)cc(Br)c2)(Cc2cc(Br)cc(Br)c2)C1=O.O=C(O)C(F)(F)F.O=C(O)C(F)(F)F
MIC (Staphylococcus aureus): 2 µg/mL | selectivity ratio [5]: 23 | MIC (Bacillus subtilis): 2 µg/mL | MIC (Escherichia coli): 4 µg/mL | selectivity ratio [6]: 47 | selectivity ratio [1]: 93 | selectivity ratio [2]: 93 | MIC (Pseudomonas aeruginosa): 8 µg/mL | EC50 at 1 h [3]: 187 µg/mL

O=C([O-])C(F)(F)F.O=C([O-])C(F)(F)F.O=C1N(CCCC[n+]2ccccc2)C(=O)C(Cc2cc(Br)cc(Br)c2)(Cc2cc(Br)cc(Br)c2)C(=O)N1CCCC[n+]1ccccc1
MIC (Staphylococcus aureus): 2 µg/mL | MIC (Bacillus subtilis): 4 µg/mL | MIC (Escherichia coli): 8 µg/mL | selectivity ratio [6]: > 70 | selectivity ratio [1]: > 280 | selectivity ratio [2]: > 140 | MIC (Pseudomonas aeruginosa): 128 µg/mL | EC50 at 1 h [3]: > 559 µg/mL

CC(C)(C)c1ccc(CC2(Cc3cc(Br)cc(Br)c3)C(=O)N(CCCNC(=N)N)C(=O)N(CCCNC(=N)N)C2=O)cc1.O=C(O)C(F)(F)F.O=C(O)C(F)(F)F (centres undefined)
MIC (Staphylococcus aureus): 1 µg/mL | selectivity ratio [5]: 11 | MIC (Bacillus subtilis): 1 µg/mL | MIC (Escherichia coli): 2 µg/mL | selectivity ratio [6]: 85 | selectivity ratio [1]: 169 | selectivity ratio [2]: 169 | MIC (Pseudomonas aeruginosa): 16 µg/mL | EC50 at 1 h [3]: 169 µg/mL

NCCCN1C(=O)N(CCCN)C(=O)C(Cc2ccc(Br)c(Cl)c2)(Cc2ccc(Br)c(Cl)c2)C1=O.O=C(O)C(F)(F)F.O=C(O)C(F)(F)F
MIC (Staphylococcus aureus): 8 µg/mL | selectivity ratio [5]: 20 | MIC (Bacillus subtilis): 4 µg/mL | solubility [4]: < 1000 µg/mL | MIC (Escherichia coli): 8 µg/mL | selectivity ratio [6]: 40 | selectivity ratio [1]: 40 | selectivity ratio [2]: 81 | MIC (Pseudomonas aeruginosa): 16 µg/mL | EC50 at 1 h [3]: 323 µg/mL

NCCCN1C(=O)N(CCCN)C(=O)C(Cc2ccc(C(F)(F)F)cc2)(Cc2cc(Br)cc(Br)c2)C1=O.O=C(O)C(F)(F)F.O=C(O)C(F)(F)F
MIC (Staphylococcus aureus): 32 µg/mL | MIC (Bacillus subtilis): 8 µg/mL | MIC (Escherichia coli): 16 µg/mL | MIC (Pseudomonas aeruginosa): 32 µg/mL | EC50 at 1 h [3]: > 438 µg/mL

Cl.Cl.N=C(N)NCCCN1C(=O)N(CCCNC(=N)N)C(=O)C(Cc2cc(C(F)(F)F)cc(C(F)(F)F)c2)(Cc2cc(C(F)(F)F)cc(C(F)(F)F)c2)C1=O
MIC (Staphylococcus aureus): 2 µg/mL | solubility [4]: ≤ 1000 µg/mL | MIC (Escherichia coli): 8 µg/mL | EC50 (Erythrocyte): 118 µg/mL

Cl.Cl.N=C(N)NCCCN1C(=O)N(CCCNC(=N)N)C(=O)C(Cc2ccc(Br)c(Cl)c2)(Cc2ccc(Br)c(Cl)c2)C1=O
MIC (Staphylococcus aureus): 0.5 µg/mL | solubility [4]: < 1000 µg/mL | MIC (Escherichia coli): 8 µg/mL | EC50 (Erythrocyte): 291 µg/mL

NCCCN1C(=O)N(CCCN)C(=O)C(Cc2cc(C(F)(F)F)cc(C(F)(F)F)c2)(Cc2cc(C(F)(F)F)cc(C(F)(F)F)c2)C1=O.O=C(O)C(F)(F)F.O=C(O)C(F)(F)F
MIC (Staphylococcus aureus): 8 µg/mL | selectivity ratio [5]: 23 | MIC (Bacillus subtilis): 4 µg/mL | solubility [4]: < 1000 µg/mL | MIC (Escherichia coli): 8 µg/mL | selectivity ratio [6]: 23 | selectivity ratio [1]: 23 | selectivity ratio [2]: 46 | MIC (Pseudomonas aeruginosa): 8 µg/mL | EC50 at 1 h [3]: 176 µg/mL

N=C(N)NCCCN1C(=O)N(CCCNC(=N)N)C(=O)C(Cc2ccc(C(F)(F)F)cc2)(Cc2ccc(C(F)(F)F)cc2)C1=O.O=C(O)C(F)(F)F.O=C(O)C(F)(F)F
MIC (Staphylococcus aureus): 8 µg/mL | MIC (Bacillus subtilis): 4 µg/mL | MIC (Escherichia coli): 128 µg/mL | selectivity ratio [1]: > 54 | selectivity ratio [2]: > 109 | MIC (Pseudomonas aeruginosa): 256 µg/mL | EC50 at 1 h [3]: > 435 µg/mL

NCCN1C(=O)N(CCN)C(=O)C(Cc2cc(Br)cc(Br)c2)(Cc2cc(Br)cc(Br)c2)C1=O.O=C(O)C(F)(F)F.O=C(O)C(F)(F)F
MIC (Staphylococcus aureus): 4 µg/mL | MIC (Bacillus subtilis): 4 µg/mL | MIC (Escherichia coli): 4 µg/mL | MIC (Pseudomonas aeruginosa): 8 µg/mL | EC50 at 1 h [3]: 39 µg/mL

N[C@H]1CC[C@@H](N2C(=O)N([C@H]3CC[C@@H](N)CC3)C(=O)C(Cc3cc(Br)cc(Br)c3)(Cc3cc(Br)cc(Br)c3)C2=O)CC1.O=C(O)C(F)(F)F.O=C(O)C(F)(F)F
MIC (Staphylococcus aureus): 4 µg/mL | MIC (Bacillus subtilis): 4 µg/mL | MIC (Escherichia coli): 4 µg/mL | MIC (Pseudomonas aeruginosa): 8 µg/mL | EC50 at 1 h [3]: 15 µg/mL

NCCCCN1C(=O)N(CCCCN)C(=O)C(Cc2cc(Br)cc(Br)c2)(Cc2ccc(Br)c3ccccc23)C1=O.O=C(O)C(F)(F)F.O=C(O)C(F)(F)F
MIC (Staphylococcus aureus): 4 µg/mL | MIC (Bacillus subtilis): 4 µg/mL | MIC (Escherichia coli): 4 µg/mL | MIC (Pseudomonas aeruginosa): 8 µg/mL | EC50 at 1 h [3]: 47 µg/mL

CC(C)(C)c1ccc(CC2(Cc3cc(Br)cc(Br)c3)C(=O)N(CCCCN)C(=O)N(CCCCN)C2=O)cc1.O=C(O)C(F)(F)F.O=C(O)C(F)(F)F
MIC (Staphylococcus aureus): 4 µg/mL | MIC (Bacillus subtilis): 4 µg/mL | MIC (Escherichia coli): 8 µg/mL | MIC (Pseudomonas aeruginosa): 8 µg/mL | EC50 at 1 h [3]: 82 µg/mL

N[C@H]1CC[C@H](N2C(=O)N([C@H]3CC[C@H](N)CC3)C(=O)C(Cc3cc(Br)cc(Br)c3)(Cc3cc(Br)cc(Br)c3)C2=O)CC1.O=C(O)C(F)(F)F.O=C(O)C(F)(F)F
MIC (Staphylococcus aureus): 2 µg/mL | MIC (Bacillus subtilis): 2 µg/mL | MIC (Escherichia coli): 2 µg/mL | MIC (Pseudomonas aeruginosa): 4 µg/mL | EC50 at 1 h [3]: 16 µg/mL
